Experimental data published in ChEMBL document CHEMBL3739255, “Novel Series of Dihydropyridinone P2X7 Receptor Antagonists” (J Med Chem, 2015).

Assays:
[1] = Drug metabolism in cynomolgus monkey urine assessed as hydrolysis of amide bond at 10 mg/kg; assay type: ADME, organism-based, Macaca fascicularis; conditions: in vivo
[2] = target: Peroxisome proliferator-activated receptor gamma (Homo sapiens) (UniProt P37231); test: Inhibition of human PPARgamma at 10 uM
Procedure, shortened: (§1)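 Outsourced broad receptor-screening panel of 78 targets, each tested at a single 10 uM concentration; read-out is percent inhibition. Detailed conditions are given only in the Supporting Information.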

[3] = target: Adrenergic receptor alpha-1 (Rattus norvegicus) (UniProt P15823+P23944+P43140); test: Inhibition of rat alpha1-adrenoceptor at 10 uM; procedure, shortened: as §1
[4] = target: Type-2 angiotensin II receptor (Homo sapiens) (UniProt P50052); test: Inhibition of human angiotensin 2 receptor 2 at 10 uM; procedure, shortened: as §1
Type-2 angiotensin II receptor (Homo sapiens), sequence (P50052 whole entry): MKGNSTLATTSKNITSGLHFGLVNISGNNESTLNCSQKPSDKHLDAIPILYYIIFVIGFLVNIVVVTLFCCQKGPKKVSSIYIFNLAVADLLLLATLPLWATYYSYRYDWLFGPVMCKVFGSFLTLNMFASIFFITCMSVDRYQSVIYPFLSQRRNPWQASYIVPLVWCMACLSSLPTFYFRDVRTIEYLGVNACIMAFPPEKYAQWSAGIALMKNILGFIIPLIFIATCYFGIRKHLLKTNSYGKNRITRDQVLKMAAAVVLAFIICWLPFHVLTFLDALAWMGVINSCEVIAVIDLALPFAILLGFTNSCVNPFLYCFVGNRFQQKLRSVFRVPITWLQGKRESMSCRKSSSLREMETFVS

[5] = target: Histamine H2 receptor (Homo sapiens) (UniProt P25021); test: Inhibition of human histamine H2 receptor at 10 uM; procedure, shortened: as §1
Histamine H2 receptor (Homo sapiens), sequence (P25021 whole entry): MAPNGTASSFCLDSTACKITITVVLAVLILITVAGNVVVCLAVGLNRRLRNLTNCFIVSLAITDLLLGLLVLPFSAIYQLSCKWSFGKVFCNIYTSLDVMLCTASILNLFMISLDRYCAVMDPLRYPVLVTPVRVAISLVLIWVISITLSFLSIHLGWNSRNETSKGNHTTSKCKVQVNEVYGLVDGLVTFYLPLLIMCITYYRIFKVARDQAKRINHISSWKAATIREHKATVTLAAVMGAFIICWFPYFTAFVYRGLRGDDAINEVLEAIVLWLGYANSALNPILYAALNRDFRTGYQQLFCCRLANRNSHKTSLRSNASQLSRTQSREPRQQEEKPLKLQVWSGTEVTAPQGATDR

[6] = target: Substance-P receptor (Homo sapiens) (UniProt P25103); test: Inhibition of human NK1 receptor at 10 uM by radioligand binding assay
Substance-P receptor (Homo sapiens), sequence (P25103 whole entry): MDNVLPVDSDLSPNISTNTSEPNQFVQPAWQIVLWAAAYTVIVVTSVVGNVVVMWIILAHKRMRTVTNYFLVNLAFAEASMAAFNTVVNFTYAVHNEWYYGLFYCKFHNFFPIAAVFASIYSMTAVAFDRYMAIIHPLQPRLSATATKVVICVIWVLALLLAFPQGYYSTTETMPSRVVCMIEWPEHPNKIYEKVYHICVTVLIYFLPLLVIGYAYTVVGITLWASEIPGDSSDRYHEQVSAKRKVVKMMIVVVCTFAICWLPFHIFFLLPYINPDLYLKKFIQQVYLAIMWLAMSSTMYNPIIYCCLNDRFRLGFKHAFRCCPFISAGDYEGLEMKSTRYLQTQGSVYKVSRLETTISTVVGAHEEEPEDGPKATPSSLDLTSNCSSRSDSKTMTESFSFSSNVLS
Procedure, shortened: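 Commercial receptor scan across a 78-target panel, with percent inhibition measured at a test concentration of 10 uM.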

[7] = organism: Rattus norvegicus; test: Inhibition of rat sigma receptor at 10 uM
Procedure, shortened: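 Single-concentration screen at 10 uM in a commercial 78-receptor panel run by CEREP; results are given as % inhibition.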

Peroxisome proliferator-activated receptor gamma (Homo sapiens), sequence (P37231 whole entry): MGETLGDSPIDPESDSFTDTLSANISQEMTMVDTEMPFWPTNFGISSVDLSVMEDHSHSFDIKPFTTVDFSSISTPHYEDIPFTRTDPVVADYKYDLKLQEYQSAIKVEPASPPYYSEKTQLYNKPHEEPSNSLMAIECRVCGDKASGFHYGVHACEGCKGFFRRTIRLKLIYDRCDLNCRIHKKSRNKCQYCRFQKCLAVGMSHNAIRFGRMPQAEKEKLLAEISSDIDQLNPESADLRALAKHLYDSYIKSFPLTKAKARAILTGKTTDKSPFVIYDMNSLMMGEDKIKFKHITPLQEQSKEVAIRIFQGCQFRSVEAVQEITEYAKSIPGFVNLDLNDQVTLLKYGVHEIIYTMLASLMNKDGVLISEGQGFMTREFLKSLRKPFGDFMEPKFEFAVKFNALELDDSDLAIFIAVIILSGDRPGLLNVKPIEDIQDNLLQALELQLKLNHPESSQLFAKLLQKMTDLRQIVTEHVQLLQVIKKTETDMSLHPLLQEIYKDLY

Stability [1]: Stable | inhibition [2]: < 30% | inhibition [3]: < 30% | inhibition [4]: < 30% | inhibition [5]: < 30% | inhibition [6]: < 30% | inhibition [7]: < 30%
SMILES: Cc1cc(Cl)c(OCCO)cc1NC(=O)C1=CNC(=O)C[C@H]1c1ccc(F)cc1
